An excerpt weighted towards active compounds, which were near 2% of everything screened.
DNMT1 inh = human DNMT1 methyltransferase inhibitors, primary screen, biochemical, molecular beacon, fluorescence, HinP1I cleavage, uHTS; inhibition (reported as % activation of signal), % at 10 µM; AID 588458, 2011; DNA (cytosine-5)-methyltransferase 1 (Homo sapiens), P26358; hit rate 0.83% among 360,000; in the data active = inhibition above about 50%
Rpn11 inh = Rpn11 (PSMD14) deubiquitinase inhibitors, primary screen, biochemical, fluorescence polarization, uHTS | 26S proteasome non-ATPase regulatory subunit 14 (Homo sapiens), O00487 | human 26S proteasome, Ub4-pepOG fluorescence polarization; 20S core pre-blocked with epoxomicin | inhibition, % at 20 µM | hit rate 0.59% among 360,000 | AID 588493, 2011;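 active = inhibition at 20 µM, scaled to each plate's controls, above about 33%, limit read from the data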
STEP inh = STEP phosphatase inhibitors, primary screen, biochemical, fluorescence intensity, uHTS | Tyrosine-protein phosphatase non-receptor type 5 (Homo sapiens), P54829 | recombinant STEP, OMFP fluorogenic substrate | inhibition, % at 20 µM | hit rate 0.25% among 360,000 | AID 588621, 2011;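 active = inhibition at 20 µM, scaled per plate between control wells, above about 37%, limit read from the data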;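 also: 0% = DMSO with enzyme and substrate and 100% = substrate only without enzyme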
Target sequence (P54829 whole entry, looked up): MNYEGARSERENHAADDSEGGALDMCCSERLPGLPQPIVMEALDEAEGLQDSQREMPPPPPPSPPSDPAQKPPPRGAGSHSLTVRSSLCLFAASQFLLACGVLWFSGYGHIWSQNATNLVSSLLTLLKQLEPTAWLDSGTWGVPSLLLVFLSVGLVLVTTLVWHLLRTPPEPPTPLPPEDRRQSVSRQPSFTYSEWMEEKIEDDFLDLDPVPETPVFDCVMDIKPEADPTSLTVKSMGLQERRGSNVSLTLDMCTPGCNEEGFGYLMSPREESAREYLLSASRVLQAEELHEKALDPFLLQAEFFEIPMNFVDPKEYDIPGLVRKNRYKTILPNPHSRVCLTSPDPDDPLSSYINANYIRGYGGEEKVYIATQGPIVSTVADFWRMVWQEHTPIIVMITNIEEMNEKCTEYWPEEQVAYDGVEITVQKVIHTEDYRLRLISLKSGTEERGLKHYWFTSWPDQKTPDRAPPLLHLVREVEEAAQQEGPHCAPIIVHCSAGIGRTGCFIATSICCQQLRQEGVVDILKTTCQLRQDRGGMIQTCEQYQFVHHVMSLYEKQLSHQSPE
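Measure: Control-normalized % inhibition with plate pattern correction | Test system: STEP phosphatase, cell-free reaction | Medium: pH 6.0 Bis-Tris with DTT and Tween 20 | Technique: Fluorescence, 480/540 nm | Times: Reaction 20 min, ambient temperature | Doses: Single compound dose of 20 µM, 1% DMSO final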
LMPTP inh = LMPTP phosphatase inhibitors, primary screen, biochemical, fluorescence intensity, uHTS | AID 651560, 2012 | inhibition, % at 20 µM | recombinant LMPTP-A, OMFP fluorogenic substrate | hit rate 0.22% among 360,000 | Low molecular weight phosphotyrosine protein phosphatase (Homo sapiens), P24666;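 active = compounds that cut the enzyme signal by at least half of the control window in the single-dose screen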;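 also: plate controls were DMSO wells with enzyme plus substrate for no effect and substrate without enzyme for full effect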
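Test system: LMPTP-A phosphatase enzyme. Amount: LMPTP-A at 0.625 nM final in the reaction. Reagent: OMFP substrate, 400 µM final. Times: 50 min at room temperature. Signal: endpoint fluorescence intensity from OMFP dephosphorylation. Read-out basis: % inhibition. Benchmarks: no-enzyme and uninhibited controls.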
Scp-1 inhibitor = Scp-1 phosphatase inhibitors, primary screen, biochemical, colorimetric, uHTS | inhibition, % at 20 µM | Recombinant Scp1, phosphopeptide, malachite green phosphate absorbance | Carboxy-terminal domain RNA polymerase II polypeptide A small phosphatase 1 (Homo … | hit rate 0.88% among 340,000 | AID 493091, 2011;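 active = inhibition above about 50% at 20 µM, limit read from the data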;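 also: plate controls were DMSO wells with enzyme for no effect and wells lacking enzyme for full effect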
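assay system = SCP-1 phosphatase catalytic domain, residues 76-261 | buffer or medium = 50 mM Tris acetate pH 5.5, 0.005% Tween-20, 10 mM MgCl2 | incubation = enzyme reaction 45 min at room temperature, colour 5 min, stabilisation 30 min | signal = Phosphate-binding colour reagent, absorbance read at 630 nm | measure = % inhibition at 20 µM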
DNMT1 interf DR = spectral interference with molecular beacon fluorescence, dose response, artefact control for DNMT1 inhibitor project, biochemical, fluorescent molecular beacon; shares compounds with DNMT1 inh; spectral interference counter-screen; IC50, µM; 200 tested, under 10 active; AID 602382, 2012; call rule not given here
DNMT1 confirm = DNMT1 methyltransferase inhibitor retest, confirmation, biochemical, molecular beacon, fluorescence, single concentration; shares compounds with DNMT1 inh; DNMT1 molecular beacon HinP1I cleavage; inhibition, % at 10 µM; hit rate 8% among 2,300;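 active = average inhibition of at least 30% in the single-concentration confirmation test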
Beacon interf = shows spectral interference in the DNMT1 beacon assay; hit rate 1% among 2,300; AID 602387; shares compounds with DNMT1 inh; DNMT1 molecular beacon spectral interference counterscreen, fluorescence 485/520; activation (fluorescence interference), % at 10 µM;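 active = activation of at least 30% at 10 µM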;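 also: DNMT1 catalytic domain with a HinP1I cleavage step and a FAM/dabcyl DNA beacon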
* hit, by the source's call; · = no result shown.

SMILES	DNMT1 inh	Rpn11 inh	STEP inh	LMPTP inh	Scp-1 inhibitor	DNMT1 confirm	Beacon interf	others
COC(=O)c1cc2occc2n1Cc1nc(-c2ccccc2Cl)oc1C	86*	8	-12	0	-13	1	2
Cc1ccc(C)c(S(=O)(=O)N2CCN(C(=O)/C=C/c3ccco3)CC2)c1	76*	16	-1	3	23	7	2
O=C(CSc1nnc2ccccn12)Nc1cccc(-c2nc3ccccc3s2)c1	61*	1	2	3	-7	1	-7
Cn1cccc1CC(=O)N/N=C/c1cccc([N+](=O)[O-])c1	94*	-6	-2	0	1	3	6
CCN(CC)c1ccc(S(=O)(=O)N2CCOCC2)cc1NC(=O)CN1CCN(Cc2ccccc2)CC1	58*	7	3	-1	-9	0	4
COc1cc(CCc2ccccc2)c(C(=O)O)c(O)c1C/C=C(/C)CCC=C(C)C	61*	9	-1	2	1	84*	-9	DNMT1 interf DR=>99
CC(C)n1cc(/C=N/Nc2ccc(Cl)c(C(=O)O)c2)c2ccccc21	82*	1	91*	54*	·	14	3
O=[N+]([O-])c1cccc(/C=C/c2ccc3cccc(O)c3n2)c1	2	4	0	-1	-2	·	·
O=C1NC(c2cccs2)Nc2ccccc21 (stereo unspecified)	64*	2	-4	0	-12	2	0
COc1cccc(NS(=O)(=O)c2ccc3c(c2)N(C(C)=O)CCO3)c1	1	-7	-2	-1	3	·	·
COc1cc(OC)cc(C(=O)NCC2CCCN(C(=O)c3oc(C)cc3C)C2)c1 (stereo unspecified)	1	-2	-1	-1	-9	·	·
O=C(Nc1ccc(N2CCCC2)cc1)c1ccc(Br)cc1	58*	31	2	9	-1	13	-6
O=C(N/N=C/c1ccc(-c2cccc([N+](=O)[O-])c2)o1)c1cccs1	1	4	1	3	-9	·	·
C[n+]1cccc2c(Br)ccc([O-])c21	84*	4	17	53*	-15	-1	2
CCCCC(=O)N/N=C/c1ccc(-c2ccc([N+](=O)[O-])cc2)o1	2	13	4	1	-5	·	·
Cc1cccc(OCC(=O)N(Cc2ccccc2)c2c(N)n(Cc3ccccc3)c(=O)[nH]c2=O)c1	0	-8	1	0	1	·	·
Cn1nnnc1SCC(=O)N1N=C(c2ccc(Cl)cc2)CC1c1ccco1 (stereo unspecified)	-7	2	-1	0	-9	·	·
COc1ccc(-c2nn(-c3ccccc3)cc2/C=C2/SC(=S)N(CCC(=O)O)C2=O)cc1	75*	17	18	0	85*	89*	-6	DNMT1 interf DR=>99
COc1ccccc1-c1oc2ccccc2c1C#CC1(N)CCCCC1	9	20	-3	2	4	·	·
CN(C(=O)C1Cc2c(-c3ccccc3Oc3ccccc3)ccnc2O1)c1ccccc1 (stereo unspecified)	76*	3	-2	9	·	4	10
CCOC(=O)c1c(C)[nH]c(C(=O)OC(C)C(=O)Nc2ccc(C)cc2)c1C (stereo unspecified)	74*	-4	-2	1	·	-2	-2
COCCN(C(=O)C1CC(=O)N(Cc2ccc(C)cc2)C1)c1c(N)n(CC(C)C)c(=O)[nH]c1=O (stereo unspecified)	-2	-1	-3	1	0	·	·
O=C(Nc1ccc(N2CCCC2)cc1)C(c1ccccc1)c1ccccc1	73*	8	7	4	3	2	-1
O=Cc1ccc(-c2ccccc2C(=O)O)o1	6	-10	-3	2	5	·	·
C[C@H](NC(=O)c1ccco1)C(=O)Nc1nc(-c2ccccn2)cs1	77*	3	1	-2	-10	8	4
SMILES	DNMT1 inh	Rpn11 inh	STEP inh	LMPTP inh	Scp-1 inhibitor	DNMT1 confirm	Beacon interf	others
O=C(CN1CCNCC1)N1CCOCC1	-2	3	1	-1	·	·	·
COc1ccc(NC(=O)COC(=O)C2CCN(S(=O)(=O)c3cccs3)CC2)cc1OC	-6	-4	2	-1	-4	·	·
Cc1ccc(S(=O)(=O)N2[C@@H](c3ccc(C(C)(C)C)cc3)C(C(=O)O)=CC[C@H]2c2ccc(C(C)C)cc2)cc1	58*	38	2	4	8	52*	-12	DNMT1 interf DR=>99
Cc1cc(C)cc(OCc2nc3ncc(Br)cc3[nH]2)c1	59*	13	1	1	-7	2	2
COc1ccccc1NC(=O)C1CCCN1C(=O)Nc1ccc(F)cc1 (stereo unspecified)	0	1	-1	-2	-4	·	·
Cc1ccc(-c2cc(-c3ccco3)c(C#N)c(=O)[nH]2)cc1	58*	-24	4	49*	22	0	-2
O=C1C=C(O)CC(c2ccco2)C1 (stereo unspecified)	80*	-6	1	-1	44	4	3
COn1c(=O)c(-c2ccc(Cl)cc2)[n+]([O-])c2ccccc21	68*	0	1	0	-16	0	1
Cc1ccc(Sc2ccc(/C=C3/C(=O)NN(c4ccccc4)C3=O)o2)cc1	65*	6	8	4	3	13	3
CCCCn1c(O)c2n(c1=O)Cc1ccccc1N=C2c1ccc(C)cc1	5	4	0	2	·	·	·
CCOC(=O)c1cc(-c2cc3ccccc3o2)nc2c1c(=O)[nH]c(=O)n2CCOC	8	-2	1	-1	-3	·	·
NC(=O)CC(NC(=O)Cc1ccc(Cl)cc1)c1ccc(NC2CCCCC2)c([N+](=O)[O-])c1 (stereo unspecified)	-4	22	1	3	-3	·	·
CC1(C(=O)Nc2ccc3c(c2)OCCO3)CCC(=O)N1C1CCN(Cc2ccccc2)CC1 (stereo unspecified)	-2	-8	2	-1	·	·	·
C[C@H]1CCCCO[C@H](CN(C)Cc2ccccc2)[C@@H](C)CN([C@@H](C)CO)C(=O)c2cc(NC(=O)CCC(F)(F)F)ccc2O1	65*	2	1	0	·	5	4
c1ccc2cc(N3CCCCC3)ccc2c1	2	-7	2	0	-2	·	·

High-throughput results: PubChem BioAssay, Sanford-Burnham Center for Chemical Genomics
